# Results as given in ChEMBL document CHEMBL1124373, “Specific inhibition of benzodiazepine receptor binding by some N-(indol-3-ylglyoxylyl)amino acid derivatives: stereoselective interactions” (J Med Chem, 1989).
# pIC50: −log10 of the molar value.
# Experiments:
# [1] = target: GABA-A receptor; anion channel; test: Inhibitory concentration against [3H]flunitrazepam binding to benzodiazepine receptor from bovine cerebral cortex; type: tissue-based
# Summary of the method: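 Membranes from bovine cerebral cortex were homogenized in 0.32 M sucrose with protease inhibitors, osmotically shocked, and suspended in 50 mM Tris-HCl pH 7.4. Membrane (0.5 mg protein) was incubated with 0.9 nM [3H]flunitrazepam at 0 °C for 90 min, then filtered and counted. Nonspecific binding was defined with 10 µM diazepam. IC50 came from log-probit analysis of six to eight concentrations in triplicate; values are means ± SEM of four determinations.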
# [2] = target: T1, GABA-A receptor; anion channel (Bos taurus) (UniProt P10063+P08220+P20237+P08219+P10064+P22300); test: Percentage inhibition of [3H]flunitrazepam binding to benzodiazepine receptor from bovine cerebral cortex at a concentration of 250 uM; type: tissue-based
# [3] = target: T1, GABA-A receptor; anion channel (Bos taurus); test: Relative binding to GABA-A benzodiazepine receptor in the presence and absence of GABA (GABA shift); type: protein-complex assay
# Summary of the method: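 Exhaustively washed bovine cortical membranes were used. Binding inhibition used 0.9 nM [3H]flunitrazepam at 0 °C for 90 min in 50 mM Tris-HCl pH 7.4. IC50 was determined by log-probit analysis without and with 10 µM GABA. Ratio = IC50 without GABA / IC50 with GABA.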
# [4] = test system: Mus musculus; test: Antagonism of Diazepam anticonvulsant effect in mice treated with 60 mg/kg PTZ; type: functional
# [5] = test system: Mus musculus; test: Dose required to induce convulsions in mice treated with subcutaneous PTZ (40 mg/kg); type: functional; details: sc
# Summary of the method: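 Groups of 10 mice received graded ip doses (0.1 mL) suspended in 1% carboxymethylcellulose, or vehicle alone. A subconvulsant PTZ dose of 40 mg/kg followed 30 min later. ED50 is the dose inducing convulsions in 50% of mice.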
Compound,pIC50 [1],other results
C[C@H](NC(=O)C(=O)c1c[nH]c2ccc(Cl)cc12)C(=O)O,5.30,
CCOC(=O)[C@@H](C)NC(=O)C(=O)c1c[nH]c2ccccc12,4.77,
C[C@@H](NC(=O)C(=O)c1c[nH]c2ccc([N+](=O)[O-])cc12)C(=O)O,4.72,
O=C(N[C@@H](Cc1ccccc1)C(=O)O)C(=O)c1c[nH]c2ccccc12,,inhibition [2]: 47%
O=C(N[C@H](Cc1ccccc1)C(=O)O)C(=O)c1c[nH]c2ccc(Br)cc12,3.61,inhibition [2]: 51%
CCOC(=O)[C@H](Cc1ccccc1)NC(=O)C(=O)c1c[nH]c2ccc(OC)cc12,,inhibition [2]: 77%
O=C(N[C@@H](Cc1ccccc1)C(=O)O)C(=O)c1c[nH]c2ccc([N+](=O)[O-])cc12,5.40,
CCOC(=O)[C@@H](Cc1ccccc1)NC(=O)C(=O)c1c[nH]c2ccc(Cl)cc12,4.35,
C[C@H](NC(=O)C(=O)c1c[nH]c2ccccc12)C(=O)O,4.32,
CCOC(=O)[C@H](C)NC(=O)C(=O)c1c[nH]c2ccc(OC)cc12,6.05,
C[C@@H](NC(=O)C(=O)c1c[nH]c2ccc(Br)cc12)C(=O)O,4.10,
CCOC(=O)[C@H](C)NC(=O)C(=O)c1c[nH]c2ccc(Br)cc12,6.74,Ratio [3]: 0.78; ED50 [4]: 50 mg/kg; ED50 [5]: 40 mg/kg
CCOC(=O)[C@H](C)NC(=O)C(=O)c1c[nH]c2ccc(Cl)cc12,6.82,Ratio [3]: 0.9
O=C(N[C@H](Cc1ccccc1)C(=O)O)C(=O)c1c[nH]c2ccccc12,,inhibition [2]: 32%
CCOC(=O)[C@H](C)NC(=O)C(=O)c1c[nH]c2ccccc12,5.12,
C[C@H](NC(=O)C(=O)c1c[nH]c2ccc([N+](=O)[O-])cc12)C(=O)O,5.52,
CCOC(=O)[C@H](Cc1ccccc1)NC(=O)C(=O)c1c[nH]c2ccc([N+](=O)[O-])cc12,7.00,
O=C(NC(Cc1ccccc1)C(=O)O)C(=O)c1c[nH]c2ccc(Br)cc12 (configuration not stated),3.80,
CCOC(=O)[C@@H](Cc1ccccc1)NC(=O)C(=O)c1c[nH]c2ccc([N+](=O)[O-])cc12,5.55,
C[C@@H](NC(=O)C(=O)c1c[nH]c2ccc(Cl)cc12)C(=O)O,4.34,
CCOC(=O)[C@@H](C)NC(=O)C(=O)c1c[nH]c2ccc(Br)cc12,4.28,Ratio [3]: 0.85
CCOC(=O)[C@@H](Cc1ccccc1)NC(=O)C(=O)c1c[nH]c2ccc(Br)cc12,3.66,
CCOC(=O)[C@H](Cc1ccccc1)NC(=O)C(=O)c1c[nH]c2ccc(Cl)cc12,4.52,

Compound,pIC50 [1],other results
CCOC(=O)[C@H](C)NC(=O)C(=O)c1c[nH]c2ccc([N+](=O)[O-])cc12,7.15,Ratio [3]: 0.67; ED50 [4]: 100 mg/kg; ED50 [5]: 150 mg/kg
CCOC(=O)[C@@H](C)NC(=O)C(=O)c1c[nH]c2ccc(Cl)cc12,4.60,Ratio [3]: 0.92
C[C@@H](NC(=O)C(=O)c1c[nH]c2ccccc12)C(=O)O,3.52,inhibition [2]: 32%
COc1ccc2[nH]cc(C(=O)C(=O)N[C@H](Cc3ccccc3)C(=O)O)c2c1,,inhibition [2]: 18%
CCOC(=O)[C@@H](C)NC(=O)C(=O)c1c[nH]c2ccc(OC)cc12,3.96,
CCOC(=O)C(C)NC(=O)C(=O)c1c[nH]c2ccccc12 (configuration not stated),4.89,
CC(NC(=O)C(=O)c1c[nH]c2ccccc12)C(=O)O (configuration not stated),3.98,
COc1ccc2[nH]cc(C(=O)C(=O)N[C@@H](C)C(=O)O)c2c1,4.66,
CCOC(=O)[C@H](Cc1ccccc1)NC(=O)C(=O)c1c[nH]c2ccc(Br)cc12,4.26,
O=C(N[C@H](Cc1ccccc1)C(=O)O)C(=O)c1c[nH]c2ccc(Cl)cc12,4.32,
O=C(N[C@H](Cc1ccccc1)C(=O)O)C(=O)c1c[nH]c2ccc([N+](=O)[O-])cc12,4.68,
C[C@H](NC(=O)C(=O)c1c[nH]c2ccc(Br)cc12)C(=O)O,5.15,
O=C(N[C@@H](Cc1ccccc1)C(=O)O)C(=O)c1c[nH]c2ccc(Br)cc12,4.22,
CCOC(=O)[C@H](Cc1ccccc1)NC(=O)C(=O)c1c[nH]c2ccccc12,,inhibition [2]: 69%
COc1ccc2[nH]cc(C(=O)C(=O)N[C@H](C)C(=O)O)c2c1,3.77,
CC(NC(=O)C(=O)c1c[nH]c2ccc(Br)cc12)C(=O)O (configuration not stated),4.40,
CCOC(=O)[C@@H](Cc1ccccc1)NC(=O)C(=O)c1c[nH]c2ccccc12,,inhibition [2]: 55%
CCOC(=O)[C@@H](C)NC(=O)C(=O)c1c[nH]c2ccc([N+](=O)[O-])cc12,5.52,Ratio [3]: 0.79
CCOC(=O)[C@@H](Cc1ccccc1)NC(=O)C(=O)c1c[nH]c2ccc(OC)cc12,,inhibition [2]: 30%
COc1ccc2[nH]cc(C(=O)C(=O)N[C@@H](Cc3ccccc3)C(=O)O)c2c1,,inhibition [2]: 50%
O=C(N[C@@H](Cc1ccccc1)C(=O)O)C(=O)c1c[nH]c2ccc(Cl)cc12,4.92,
CCOC(=O)C(Cc1ccccc1)NC(=O)C(=O)c1c[nH]c2ccc(Br)cc12 (configuration not stated),3.74,
